Data on 6 molecules can be found in ChEMBL document CHEMBL2150970, “Synthesis, anticancer activities and molecular modeling studies of novel indole retinoid derivatives” (Eur J Med Chem, 2012).

For test [1], the system named is T47D. Kind of test: Cytotoxicity against human T47D cells after 3 days by SRB assay. In kind it is functional, cell-based. As to conditions: for pIC50: Homo sapiens, T47D, 72 h, read-out: IC50. In a few lines:
(§1)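 Human cancer cells grown in DMEM with 10% FCS and penicillin/streptomycin (CAMA-1 medium also had 1% sodium pyruvate), at 37 °C, 5% CO2. Seeded at 10⁴ cells/well, dosed 24 h later, and exposed 3 days. Fixed with ice-cold 10% TCA for 60 min, stained 10 min with 0.4% SRB at room temperature, washed with 1% acetic acid, dye dissolved in 10 mM Tris base, A515 read. Triplicate runs with matched DMSO controls; IC50 determined.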
Background: In SRB staining, fixed cells bind dye roughly in proportion to their protein.

The subject of a further test is HCT-116. Kind of test: Cytotoxicity against human HCT116 cells after 3 days by SRB assay. In kind it is functional, cell-based. As to conditions: for pIC50: Homo sapiens, HCT-116, 72 h, read-out: IC50. In a few lines:
as §1

In another test the test system is Huh-7. Kind of test: Cytotoxicity against human HuH7 cells after 3 days by SRB assay. It is filed as functional, cell-based. As to conditions: for pIC50: Homo sapiens, Huh-7, 72 h, read-out: IC50. Put shortly: as §1
The test system of test [2] is MCF-12A. Put plainly: Ratio of IC50 for human MCF12A cells to IC50 for human BT20 cells. In a few lines: (§2)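 Each IC50 came from the SRB assay after 3 days' exposure: 10⁴ cells/well, TCA fixation, 0.4% SRB, Tris solubilization, A515, triplicates, DMSO control. Ratio is immortalized normal breast MCF-12A IC50 over the breast cancer line's IC50. Media carried 10% FCS plus antibiotics: DMEM for most lines, DMEM with sodium pyruvate for CAMA-1/MDA-MB-157, glucose-rich RPMI for ZR-75-1, McCoy for SK-BR-3.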

Test [3] has as its system MDA-MB-157. Put plainly: Ratio of IC50 for human MCF12A cells to IC50 for human MDA-MB-157 cells. Put shortly: as §2
In test [4] the test system is MDA-MB-361. Kind of test: Ratio of IC50 for human MCF12A cells to IC50 for human MDA-MB-361 cells. In a few lines: as §2
The test system of test [5] is MDA-MB-231. Kind of test: Induction of apoptosis in ER-negative human MDA-MB-231 cells assessed as apoptotic cells at 1.83 uM after 3 days by Hoechst staining based fluorescent microscopy. In kind it is functional, cell-based.
Test [6] concerns MDA-MB-231. Put plainly: Induction of apoptosis in ER-negative human MDA-MB-231 cells assessed as apoptotic cells at 1.8 uM measured on day 2 by Annexin-V-FITC/propidium iodide staining based FACS flow cytometry. It is filed as functional. Put shortly:
(§3)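 Cells seeded at 5×10⁵ per plate (37 °C, 5% CO2) and treated the following day at two concentrations. On days 2 and 4 after treatment, 1×10⁶ cells were stained with a FITC Annexin V/propidium iodide kit, kept on ice in the dark, and analysed at once on a FACSCalibur. Mean percentage of Annexin V+/PI+ cells is reported. Controls: matched DMSO, plus camptothecin and 1% v/v H2O2 as positive controls.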

Test [7] relates to MDA-MB-453. Put plainly: Ratio of IC50 for human MCF12A cells to IC50 for human MDA-MB-453 cells. Put shortly:
as §2

The test system of test [8] is MCF-12A. Kind of test: Cytotoxicity against human MCF12A cells after 3 days by SRB assay. It is filed as cell-based. The conditions noted are these: 72 h. In a few lines:
(§4)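 Cells at 10⁴/well were treated 24 h after seeding and exposed for three days. They were then fixed in ice-cold 10% TCA for 60 min at 4 °C, stained with 0.4% SRB for 10 min at room temperature, washed with 1% acetic acid and solubilised in 10 mM Tris base. Absorbance was read at 515 nm. IC₅₀ was determined in triplicate with DMSO vehicle controls.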

Test [9] deals with MDA-MB-453. Put plainly: Cytotoxicity against human MDA-MB-453 cells after 3 days by SRB assay. In kind it is functional, cell-based. The conditions noted are these: MDA-MB-453, 72 h. In a few lines: as §4
The test system of a further test is BT-474. Put plainly: Cytotoxicity against human BT474 cells after 3 days by SRB assay. As to conditions: BT-474, 72 h. In kind it is functional, cell-based. In a few lines: as §4
For test [10], the system named is MDA-MB-231. Put plainly: Induction of apoptosis in ER-negative human MDA-MB-231 cells assessed as apoptotic cells at 3.6 uM measured on day 2 by Annexin-V-FITC/propidium iodide staining based FACS flow cytometry. In kind it is functional. In a few lines: as §3
A general note: In flow cytometry, cells or beads pass a laser one at a time.

Test [11] deals with MCF-12A. Put plainly: Ratio of IC50 for human MCF12A cells to IC50 for human CAMA1 cells. In a few lines: as §2
Test [12] relates to MDA-MB-157. Kind of test: Cytotoxicity against human MDA-MB-157 cells after 3 days by SRB assay. In kind it is functional, cell-based. The conditions noted are these: MDA-MB-157, 72 h. Put shortly: as §4
In test [13] the test system is MDA-MB-231. Put plainly: Cytotoxicity against human MDA-MB-231 cells after 3 days by SRB assay. It is filed as functional, cell-based. The conditions noted are these: MDA-MB-231, 72 h. In a few lines:
as §4

In the next test the test system is SK-BR-3. Kind of test: Cytotoxicity against human SKBR3 cells after 3 days by SRB assay. In kind it is functional, cell-based. As to conditions: SK-BR-3, 72 h. Put shortly:
as §4

Test [14] relates to MCF7. Put plainly: Cytotoxicity against human MCF7 cells after 3 days by SRB assay. As to conditions: MCF7, 72 h. It is filed as functional, cell-based. In a few lines: as §4
For test [15], the system named is MDA-MB-361. Put plainly: Cytotoxicity against human MDA-MB-361 cells after 3 days by SRB assay. In kind it is functional, cell-based. As to conditions: MDA-MB-361, 72 h. In a few lines:
as §4

Test [16] has as its system T47D. Kind of test: Induction of apoptosis in ER-positive human T47D cells assessed as apoptotic cells at IC50 concentration after 3 days by Hoechst staining based fluorescent microscopy. In kind it is functional, cell-based.
The subject of test [17] is MCF7. Kind of test: Ratio of IC50 for human MCF12A cells to IC50 for human MCF7 cells. In a few lines: as §2
In test [18] the test system is MDA-MB-231. Kind of test: Induction of apoptosis in ER-negative human MDA-MB-231 cells assessed as apoptotic cells at 3.6 uM measured on day 4 by Annexin-V-FITC/propidium iodide staining based FACS flow cytometry. In kind it is functional. In a few lines: as §3
The test system of a further test is BT-20. Kind of test: Cytotoxicity against human BT20 cells after 3 days by SRB assay. As to conditions: BT-20, 72 h. In kind it is functional, cell-based. In a few lines: as §4
Another test concerns ZR-75-1. Put plainly: Cytotoxicity against human ZR-75-1 cells after 3 days by SRB assay. It is filed as functional, cell-based. The conditions noted are these: ZR-75-1, 72 h. In a few lines: as §4
For test [19], the system named is T47D. Kind of test: Ratio of IC50 for human MCF12A cells to IC50 for human T47D cells. In a few lines: as §2
Test [20] deals with MDA-MB-231. Put plainly: Induction of apoptosis in ER-negative human MDA-MB-231 cells assessed as apoptotic cells at 1.8 uM measured on day 4 by Annexin-V-FITC/propidium iodide staining based FACS flow cytometry. It is filed as functional. Put shortly:
as §3

The subject of the next test is CAMA-1. Kind of test: Cytotoxicity against human CAMA1 cells after 3 days by SRB assay. The conditions noted are these: CAMA-1, 72 h. It is filed as functional, cell-based. Put shortly:
as §1

pIC50: −log10 of the molar value. The source made the active and inactive calls. No cut-off for these calls is given here.

Turning to `CC1(C)CCC(C)(C)c2cc(C(=O)/C=C/c3c[nH]c4ccc(C(=O)O)cc34)ccc21`, the IC50 entry in the test on T47D [1] (t47d), in the test on HCT-116 (hct-116) and with Huh-7 (huh-7) was “Not Active” throughout.
`CC1(C)CCC(C)(C)c2cc(C(=O)/C=C/c3c[nH]c4ccc(Br)cc34)ccc21`: the results for the negative logarithm of the IC50 (pIC50) in the test on T47D [1], in the test with HCT-116 and in the test on Huh-7 were 4.94, 4.97 and 4.85, respectively.
As for `CC1(C)CCC(C)(C)c2cc(C(=O)/C=C/c3c[nH]c4ccccc34)ccc21`, the Ratio IC50 was 2.99 with MCF-12A [2]; 2.68 with MDA-MB-157 [3]; 65.3 in the test with MDA-MB-361 [4]; > 392 in the test on MDA-MB-453 [7]; > 392 in the test with MCF-12A [11]; 2.29 in the test on MCF7 [17]. Moreover, in the test with T47D [19], the Ratio IC50 came out at 3.38. The result in the test with MDA-MB-231 [5] and in the test on T47D [16] was Active. For the same molecule, the negative logarithm of the IC50 (pIC50) (in general, the negative decadic logarithm of the IC50, by convention in mol/L) in the test on T47D [1] was 7.00; in the test on HCT-116, 7.70; with MCF-12A [8], 5.41; in the test with MDA-MB-453 [9], > 8.00; with BT-474, 5.72; in the test on MDA-MB-157 [12] it was 5.84. Also, the pIC50 was 5.74 in the test with MDA-MB-231 [13]; 5.89 in the test on SK-BR-3; 5.77 in the test with MCF7 [14]; 7.22 in the test on MDA-MB-361 [15]; 5.88 in the test with BT-20; 5.41 with ZR-75-1. Moreover, the pIC50 with Huh-7 and in the test on CAMA-1 was > 8.00 throughout. Moreover, the Activity is given as 7.1% in the test with MDA-MB-231 [6], 6.83% with MDA-MB-231 [10], 15.62% in the test with MDA-MB-231 [18] and 10.53% with MDA-MB-231 [20].
As for `CC[C@@]1(O)C(=O)OCc2c1cc1n(c2=O)Cc2cc3ccccc3nc2-1` [CAMPTOTHECIN], the pIC50 in the test on T47D [1] is > 8.00; in the test on HCT-116, > 8.00; in the test with MCF-12A [8], > 8.00; with MDA-MB-453 [9], > 8.00; with BT-474, 4.89; in the test on MDA-MB-157 [12], 7.70. The pIC50 was > 8.00 in the test with MDA-MB-231 [13]; > 8.00 in the test with SK-BR-3; > 8.00 in the test on MCF7 [14]; 6.77 with MDA-MB-361 [15]; > 8.00 in the test with BT-20; > 8.00 with ZR-75-1. Besides, the pIC50 in the test with Huh-7 is 7.22.
For the molecule `CC1(C)CCC(C)(C)c2cc(C(=O)/C=C/c3c[nH]c4ccc(Cl)cc34)ccc21`, the pIC50 in the test on T47D [1] is 4.88; with HCT-116, 4.97; in the test with Huh-7, 4.81.
As to `COc1ccc2[nH]cc(/C=C/C(=O)c3ccc4c(c3)C(C)(C)CCC4(C)C)c2c1`, the pIC50 is 4.94 with T47D [1], 4.86 in the test on HCT-116 and 4.81 with Huh-7.
